Data: ChEMBL document CHEMBL4382276, “New in Vitro Assay Measuring Direct Interaction of Nonsense Suppressors with the Eukaryotic Protein Synthesis Machinery” (ACS Med Chem Lett, 2018)
Calls of active or inactive are those of the source. The calls are words filed in the database; no cut-off is given here.

Tests used:
[1] = at cricket paralysis virus-internal ribosome entry site codon UGG assessed as from FKVRQ-tRNAGln at EC50 to 2 times EC50 measured after 20 mins in presence of Typ-tRNA, Leu-tRNA and [35S]-Met-tRNA by co-sedimentation assay
[2] = tested on: Cricket paralysis virus; test: Induction of read through activity at cricket paralysis virus-internal ribosome entry site premature termination codon UGA assessed as ratio of plateau octapeptide to FKVRQ-tRNAGln measured after 20 mins in presence of Typ-tRNA, Leu-tRNA and [35S]-Met-tRNA by co-sedimentation assay
[3] = Induction of read through activity at cricket paralysis virus-internal ribosome entry site premature termination codon UGA assessed as increase in octapeptide formation from FKVRQ-tRNAGln measured after 20 mins in presence of Typ-tRNA, Leu-tRNA and [35S]-Met-tRNA by co-sedimentation assay
[4] = Induction of [35S]Met-tRNA (unknown origin) precipitable particle formation at 30 uM measured after 20 mins
[5] = Induction of 80S ribosome-internal ribosome entry site (unknown origin) precipitable particle formation at 30 uM measured after 20 mins
[6] = Induction of read through activity at cricket paralysis virus-internal ribosome entry site codon UGA assessed as increase in octapeptide formation from FKVRQ-tRNAGln at 30 to 600 uM measured after 20 mins in presence of Typ-tRNA, Leu-tRNA and [35S]-Met-tRNA by co-sedimentation assay
[7] = tested on: Cricket paralysis virus; test: Inhibition of read through activity at cricket paralysis virus-internal ribosome entry site premature termination codon UGA assessed as decrease in octapeptide formation from FKVRQ-tRNAGln at 600 uM measured after 20 mins in presence of Typ-tRNA, Leu-tRNA and [35S]-Met-tRNA by co-sedimentation assay
[8] = Inhibition of read through activity at cricket paralysis virus-internal ribosome entry site codon UGG assessed as decrease in octapeptide formation from FKVRQ-tRNAGln at 600 uM measured after 20 mins in presence of Typ-tRNA, Leu-tRNA and [35S]-Met-tRNA by co-sedimentation assay
[9] = tested on: Cricket paralysis virus; test: (§1) Induction of read through activity at cricket paralysis virus-internal ribosome entry site codon UGG assessed as rate constant for octapeptide formation from FKVRQ-tRNAGln at 5 uM preincubated for 30 secs in presence of Typ-tRNA followed by Leu-tRNA and [35S]-Met-tRNA addition by co-sedimentation assay
Method in brief: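 POST5 complex (0.02 μM) mixed with Trp-tRNATrp, Leu-tRNALeu and [35S]-Met-tRNAMet (0.08 μM each), eEF1A (0.08 μM), eEF2 (1.0 μM), eRF1 (0.010 μM) and eRF3 (0.020 μM), with or without NonSup. Incubation at 37 °C in Tris-HCl pH 7.5 buffer for 30 s to 20 min. Quench with 0.5 M MES pH 6.0 at 0 °C, ultracentrifuge through 1.1 M sucrose, and count ribosome-cosedimenting [35S] octapeptidyl-tRNA.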

[10] = Induction of read through activity at cricket paralysis virus-internal ribosome entry site codon UGG assessed as eEF2-induced 80S-Trp-IRES-PRE6 formation from 80S-Trp-IRES-POST5 by FRET assay
[11] = tested on: Cricket paralysis virus; test: Induction of read through activity at cricket paralysis virus-internal ribosome entry site premature termination codon UGA assessed as eEF2-induced 80S-Stop-IRES-PRE6 formation from 80S-Stop-IRES-POST5 at 1 to 10 uM by FRET assay
[12] = tested on: Cricket paralysis virus; test: as §1, with “at 500” for “at 5”
Method in brief: (§2)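 Time course with the same components: POST5 complex 0.02 μM, aminoacyl-tRNAs 0.08 μM each, eEF1A, eEF2, eRF1 0.010 μM, eRF3 0.020 μM, Buffer 4, 37 °C. Aliquots taken from 30 s to 20 min and MES-quenched. Octapeptide measured by ribosome cosedimentation or by base release and thin layer electrophoresis. Rate constants derived from the time courses.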

[13] = tested on: Cricket paralysis virus; test: as §1, with “site premature termination” for “site”, “codon UGA” for “codon UGG”, “at 500” for “at 5”
Method in brief: as §2

| SMILES | Activity [1] | Ratio [2] | EC50 [3] [µM] | further results |
| --- | --- | --- | --- | --- |
| N=C1NC(=O)/C(=C/c2ccc(-c3ccccc3[N+](=O)[O-])o2)S1 | Not Active | 0.1 to 0.16 | 170 to 350 | – |
| NCCC[C@H](N)CC(=O)NCCC[C@H](N)CC(=O)NCCC[C@H](N)CC(=O)NCCC[C@H](N)CC(=O)NCCC[C@H](N)CC(=O)N[C@@H]1[C@H](O)[C@@H](OC(N)=O)[C@@H](CO)O[C@H]1NC1=N[C@@H]2C(=O)NC[C@@H](O)[C@H]2N1 | Not Active | 0.1 to 0.3 | 0.4 to 4 | – |
| COc1cccc(-n2c(SCC(=O)Nc3ccc(F)cc3)nnc2-c2ccccn2)c1 | Not Active | 0.1 to 0.16 | 170 to 350 | – |
| NCCC[C@H](N)CC(=O)NCCC[C@H](N)CC(=O)NCCC[C@H](N)CC(=O)NCCC[C@H](N)CC(=O)NCCC[C@H](N)CC(=O)NCCC[C@H](N)CC(=O)NCCC[C@H](N)CC(=O)N[C@@H]1[C@H](O)[C@@H](OC(N)=O)[C@@H](CO)O[C@H]1NC1=N[C@@H]2C(=O)NC[C@@H](O)[C@H]2N1 | Not Active | 0.1 to 0.3 | 0.4 to 4 | – |
| C[C@@H](O)[C@H]1O[C@H](O[C@H]2[C@H](O[C@@H]3O[C@H](CN)[C@@H](O)[C@H]3O)[C@@H](O)[C@H](NC(=O)[C@@H](O)CCN)C[C@@H]2N)[C@H](N)[C@@H](O)[C@@H]1O | Not Active | 0.1 to 0.3 | 0.4 to 4 | – |
| NCCC[C@H](N)CC(=O)NCCC[C@H](N)CC(=O)NCCC[C@H](N)CC(=O)NCCC[C@H](N)CC(=O)NCCC[C@H](N)CC(=O)NCCC[C@H](N)CC(=O)N[C@@H]1[C@H](O)[C@@H](OC(N)=O)[C@@H](CO)O[C@H]1NC1=N[C@@H]2C(=O)NC[C@@H](O)[C@H]2N1 | Not Active | 0.1 to 0.3 | 0.4 to 4 | – |
| COc1cccc2c1C(=O)c1c(O)c3c(c(O)c1C2=O)C[C@@](O)(C(=O)CO)C[C@@H]3O[C@H]1C[C@H](N)[C@H](O)[C@H](C)O1 [DOXORUBICIN] | Not Active | 0.1 to 0.3 | – | Activity [4]: Active; Activity [5]: Active |
| NCCC[C@H](N)CC(=O)NCCC[C@H](N)CC(=O)NCCC[C@H](N)CC(=O)N[C@@H]1[C@H](O)[C@@H](OC(N)=O)[C@@H](CO)O[C@H]1NC1=N[C@@H]2C(=O)NC[C@@H](O)[C@H]2N1 | Not Active | 0.1 to 0.3 | 0.4 to 4 | – |
| CN[C@@H]1[C@@H](O)[C@@H](O[C@@H]2[C@@H](O)[C@H](O[C@H]3O[C@H](CO)[C@@H](O)[C@H](O)[C@H]3N)[C@@H](N)C[C@H]2N)OC[C@]1(C)O | Not Active | 0.1 to 0.3 | 0.4 to 4 | – |
| C/C=C(\C)C(=O)O[C@H]1[C@H](OC(C)=O)[C@]2(CO)[C@H](O)C[C@@H]3C(=CC[C@H]4[C@H]3CC[C@@H]3[C@@H]4CC[C@H](O[C@@H]4O[C@H](C(=O)O)[C@@H](O[C@@H]5O[C@H](CO)[C@@H](O)[C@H](O)[C@H]5O)[C@H](O)[C@H]4O[C@@H]4O[C@H](CO)[C@@H](O)[C@H](O)[C@H]4O)[C@]3(C)CO)[C@@H]2CC1(C)C | – | – | – | Activity [6]: Not Active; inhibition [7]: Active; inhibition (INH) [8]: Active |
| CC[C@H]1OC(=O)C[C@@H](O)[C@H](C)[C@@H](O[C@@H]2O[C@H](C)[C@@H](O[C@H]3C[C@@](C)(O)[C@@H](O)[C@H](C)O3)[C@H](N(C)C)[C@H]2O)[C@@H](CC=O)C[C@@H](C)C(=O)/C=C/C(C)=C/[C@@H]1CO[C@@H]1O[C@H](C)[C@@H](O)[C@@H](OC)[C@H]1OC [TYLOSIN] | – | – | – | Activity [6]: Not Active |
| CN[C@@H]1[C@@H](O)[C@@H](O[C@@H]2[C@@H](O)[C@H](O[C@H]3O[C@H](CN)[C@@H](O)[C@H](O)[C@H]3O)[C@@H](N)C[C@H]2N)OC[C@]1(C)O [BETAMICIN] | Not Active | 0.1 to 0.3 | 0.4 to 4 | – |
| C[C@H](N)[C@H]1O[C@@H](O[C@@H]2[C@@H](O)[C@H](N)C[C@H](N)[C@H]2O[C@H]2O[C@H]([C@@H](C)O)[C@@H](O)[C@H](O)[C@H]2N)[C@H](O)[C@@H]1O | Not Active | 0.1 to 0.3 | 0.4 to 4 | – |
| CN[C@@H]1[C@@H](O)[C@@H](O[C@@H]2[C@@H](O)[C@H](O[C@H]3O[C@H]([C@H](C)O)[C@@H](O)[C@H](O)[C@H]3N)[C@@H](N)C[C@H]2N)OC[C@]1(C)O | Not Active | 0.1 to 0.3 | 0.98 | K [9]: 1 to 1.6 min⁻¹; Activity [10]: Not Active; Activity [11]: Active |
| CCOCCCNC(=O)N1CCN(Cc2ccc3c(c2)OCO3)CC1 | – | – | – | Activity [6]: Not Active |
| CC[C@H]1OC(=O)[C@H](C)[C@@H](O[C@H]2C[C@@](C)(OC)[C@@H](O)[C@H](C)O2)[C@H](C)[C@@H](O[C@@H]2O[C@H](C)C[C@H](N(C)C)[C@H]2O)[C@](C)(O)C[C@@H](C)CN(C)[C@H](C)[C@@H](O)[C@]1(C)O [AZITHROMYCIN] | – | – | – | Activity [6]: Not Active |
| NCCC[C@H](N)CC(=O)NCCC[C@H](N)CC(=O)NCCC[C@H](N)CC(=O)NCCC[C@H](N)CC(=O)N[C@@H]1[C@H](O)[C@@H](OC(N)=O)[C@@H](CO)O[C@H]1NC1=N[C@@H]2C(=O)NC[C@@H](O)[C@H]2N1 | Not Active | 0.1 to 0.3 | 0.4 to 4 | – |
| NCCC[C@H](N)CC(=O)N[C@@H]1[C@H](O)[C@@H](OC(N)=O)[C@@H](CO)O[C@H]1NC1=N[C@@H]2C(=O)NC[C@@H](O)[C@H]2N1 | Not Active | 0.1 to 0.3 | 0.4 to 4 | – |
| O=C(O)c1cccc(-c2noc(-c3ccccc3F)n2)c1 [ATALUREN] | Not Active | 0.1 to 0.16 | 170 to 350 | K [12]: 1 to 1.6 min⁻¹; K [13]: 0.14 min⁻¹ |
| CN(CC(=O)O)NC(=O)C[C@H](N)C[C@@H](O)CN [NEGAMYCIN] | Not Active | 0.1 to 0.3 | – | – |
| NCCC[C@H](N)CC(=O)NCCC[C@H](N)CC(=O)N[C@@H]1[C@H](O)[C@@H](OC(N)=O)[C@@H](CO)O[C@H]1NC1=N[C@@H]2C(=O)NC[C@@H](O)[C@H]2N1 [STREPTOTHRICIN E] | Not Active | 0.1 to 0.3 | 0.4 to 4 | – |
